Data published in ChEMBL document CHEMBL4038305, “Benzoxaborole Antimalarial Agents. Part 5. Lead Optimization of Novel Amide Pyrazinyloxy Benzoxaboroles and Identification of a Preclinical Candidate” (J Med Chem, 2017).
Calls of active or inactive are those of the source. The calls are words filed in the database; no cut-off is given here.

Legend:
[1] = test system: Salmonella typhimurium; assay: Genotoxicity in Salmonella typhimurium TA98 assessed as number of rrevertants per plate at 2 ug/plate in presence of rat liver S9 fraction by Ames test (reference value: 19 +/- 8); assay type: toxicity; settings: salmonella enterica subsp. enterica serovar typhimurium
[2] = test system: Salmonella typhimurium; assay: Genotoxicity in Salmonella typhimurium TA100 assessed as number of revertants per plate at 2 ug/plate in presence of rat liver S9 fraction by Ames test (reference value: 141 +/- 1); assay type: toxicity; settings: salmonella enterica subsp. enterica serovar typhimurium
Method in brief: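 TA100 positive control under S9 activation: 2-aminoanthracene at 2.0 μg/plate, plate incorporation, average revertants per plate.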

[3] = test system: Salmonella typhimurium; assay: Genotoxicity in Salmonella typhimurium TA1535 assessed as number of revertants per plate at 2 ug/plate in presence of rat liver S9 fraction by Ames test (reference value: 10); assay type: toxicity; settings: salmonella enterica subsp. enterica serovar typhimurium
[4] = test system: Salmonella typhimurium; assay: Genotoxicity in Salmonella typhimurium TA1537 assessed as number of revertants per plate at 2 ug/plate in presence of rat liver S9 fraction by Ames test (reference value: 11 +/- 4); assay type: toxicity; settings: salmonella enterica subsp. enterica serovar typhimurium
[5] = test system: Escherichia coli; assay: Genotoxicity in Escherichia coli WP2uvrA assessed as number of revertants per plate at 15 ug/plate in presence of rat liver S9 fraction by Ames test (reference value: 42 +/- 6); assay type: toxicity
[6] = test system: Escherichia coli; assay: Genotoxicity in Escherichia coli WP2uvrA assessed as number of revertants per plate at 1000 ug/plate in absence of rat liver S9 fraction by Ames test (reference value: 45 +/- 9); assay type: toxicity
[7] = test system: Plasmodium falciparum; assay: Antimalarial activity against Plasmodium falciparum NF54 infected in human erythrocytes assessed as reduction in [3H]-hypoxanthine incorporation preincubated for 24 hrs followed by [3H]-hypoxanthine addition measured after 24 hrs by scintillation counting method; assay type: functional, cell-based
[8] = test system: Plasmodium falciparum; assay: Antimalarial activity against Plasmodium falciparum K1 infected in human erythrocytes assessed as reduction in [3H]-hypoxanthine incorporation preincubated for 24 hrs followed by [3H]-hypoxanthine addition measured after 24 hrs by scintillation counting method; assay type: functional, cell-based
[9] = test system: Plasmodium falciparum; assay: Antimalarial activity against Plasmodium falciparum T9/94 infected in human erythrocytes assessed as reduction in [3H]-hypoxanthine incorporation preincubated for 24 hrs followed by [3H]-hypoxanthine addition measured after 24 hrs by scintillation counting method; assay type: functional, cell-based
[10] = test system: Plasmodium falciparum; assay: Antimalarial activity against Plasmodium falciparum HB3 infected in human erythrocytes assessed as reduction in [3H]-hypoxanthine incorporation preincubated for 24 hrs followed by [3H]-hypoxanthine addition measured after 24 hrs by scintillation counting method; assay type: functional, cell-based
[11] = test system: Plasmodium falciparum; assay: Antimalarial activity against Plasmodium falciparum TM90C2A infected in human erythrocytes assessed as reduction in [3H]-hypoxanthine incorporation preincubated for 24 hrs followed by [3H]-hypoxanthine addition measured after 24 hrs by scintillation counting method; assay type: functional, cell-based
[12] = test system: Plasmodium falciparum; assay: Antimalarial activity against Plasmodium falciparum TM90C2B infected in human erythrocytes assessed as reduction in [3H]-hypoxanthine incorporation preincubated for 24 hrs followed by [3H]-hypoxanthine addition measured after 24 hrs by scintillation counting method; assay type: functional, cell-based
[13] = test system: Plasmodium falciparum; assay: Antimalarial activity against Plasmodium falciparum Dd2 infected in human erythrocytes assessed as reduction in [3H]-hypoxanthine incorporation preincubated for 24 hrs followed by [3H]-hypoxanthine addition measured after 24 hrs by scintillation counting method; assay type: functional, cell-based
[14] = test system: Plasmodium falciparum; assay: Antimalarial activity against Plasmodium falciparum V1/S infected in human erythrocytes assessed as reduction in [3H]-hypoxanthine incorporation preincubated for 24 hrs followed by [3H]-hypoxanthine addition measured after 24 hrs by scintillation counting method; assay type: functional, cell-based
[15] = test system: Plasmodium falciparum; assay: Antimalarial activity against intraerythrocytic stage of Plasmodium falciparum assessed as time required for maximal killing effect at 10 times IC50 preincubated for 24 hrs followed by [3H]-hypoxanthine addition measured after 24 hrs by scintillation counting method; assay type: functional
Method in brief: (§1)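 In vitro P. falciparum parasite reduction ratio assay run at 10×, 30× and 100× IC50. Derived parameters: lag phase (time to maximal killing), PRR (parasites killed per life cycle) and PCT99.9% (time to clear 99.9% of the initial parasite population).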

[16] = test system: Plasmodium falciparum; assay: Antimalarial activity against intraerythrocytic stage of Plasmodium falciparum assessed as parasite reduction ratio at 10 times IC50 preincubated for 24 hrs followed by [3H]-hypoxanthine addition measured after 24 hrs by scintillation counting method; assay type: functional; method in brief: as §1
[17] = test system: Plasmodium falciparum; assay: Antimalarial activity against intraerythrocytic stage of Plasmodium falciparum assessed as time required to clear 99.9% of initial parasite population at 10 times IC50 preincubated for 24 hrs followed by [3H]-hypoxanthine addition measured after 24 hrs by scintillation counting method; assay type: functional; method in brief: as §1
[18] = test system: Plasmodium falciparum; assay: Antimalarial activity against chloroquine-resistant Plasmodium falciparum W2 infected in human erythrocytes after 48 hrs by YOYO-1 dye based flow cytometric analysis; assay type: functional, cell-based; settings: W2, 48 h
Method in brief: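 P. falciparum W2 cultures were exposed to the compound for 48 h, with artemisinin and chloroquine as reference controls. IC50 was taken from two independent replicates.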

[19] = test system: Plasmodium falciparum; assay: Antimalarial activity against Plasmodium falciparum 3D7 0087/N9 infected in NOD/SCID IL2R gamma null mouse assessed as decrease in parasitemia at 1 to 100 mg/kg up to 7 days post infection; assay type: functional, organism-based
Method in brief: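 The P. falciparum 3D70087/N9 strain grew in the peripheral blood of NODscidIL2Rγnull mice engrafted with human erythrocytes. Compounds were given orally once a day for four consecutive days.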

[20] = test system: Plasmodium berghei; assay: Antimalarial activity against Plasmodium berghei infected in Swiss Webster mouse assessed as mouse survival rate at 30 mg/kg administered once daily via oral gavage for 4 consecutive days beginning 1 hr after infection measured from day 4 to day 20 post infection relative to control; assay type: functional
Method in brief: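 P. berghei-infected erythrocytes taken from a previously infected mouse were injected intraperitoneally. Oral dosing, once daily for 4 consecutive days, began 1 h after infection, in polyethylene glycol 300/propylene glycol/water (55/25/20 by weight). Chloroquine at 30 mg/kg was the positive control, with a vehicle-only group. Percent survival was recorded daily from day 4 to day 20.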

[21] = test system: Plasmodium falciparum; assay: Antimalarial activity against Plasmodium falciparum 3D7 0087/N9 infected in NOD/SCID IL2R gamma null mouse assessed as decrease in parasitemia at 2.5 to 50 mg/kg up to 7 days post infection; assay type: functional, organism-based
Method in brief: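 Human-erythrocyte-engrafted NODscidIL2Rγnull mice carrying P. falciparum Pf3D70087/N9 in peripheral blood; compound given orally once daily for four consecutive days.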

[22] = test system: Salmonella typhimurium; assay: Genotoxicity in Salmonella typhimurium TA98 assessed as number of revertants per plate at 1 ug/plate in absence of rat liver S9 fraction by Ames test (reference value: 14 +/- 6); assay type: toxicity; settings: salmonella enterica subsp. enterica serovar typhimurium
[23] = test system: Salmonella typhimurium; assay: Genotoxicity in Salmonella typhimurium TA1537 assessed as number of revertants per plate at 75 ug/plate in absence of rat liver S9 fraction by Ames test (reference value: 19 +/- 9); assay type: toxicity; settings: salmonella enterica subsp. enterica serovar typhimurium

Nc1ccc2cc3ccccc3cc2c1 [2-AMINOANTHRACENE]
Activity [1]: 524
Activity [2]: 550
Activity [3]: 163
Activity [4]: 82
Activity [5]: 311

COS(C)(=O)=O [METHANESULFONIC ACID METHYL ESTER]
Activity [6]: 357

CCc1nc(N)nc(N)c1-c1ccc(Cl)cc1 [PYRIMETHAMINE]
IC50 [7]: 0.045 µM
IC50 [8]: > 20 µM
IC50 [9]: 0.038 µM
IC50 [10]: 3.38 µM
IC50 [11]: > 20 µM
IC50 [12]: > 20 µM
IC50 [13]: > 20 µM
IC50 [14]: > 20 µM
Time [15]: 24 h
log(ratio) [16]: 2.9
T99.9% [17]: 61 h

C[C@@H]1CC[C@H]2[C@@H](C)C(=O)O[C@@H]3O[C@@]4(C)CC[C@@H]1[C@]32OO4 [ARTEMISININ]
IC50 [18]: 0.006 µM
Activity [19]: Active
Time [15]: 0 h
log(ratio) [16]: >4.8
T99.9% [17]: <24 h

CCN(CC)CCCC(C)Nc1ccnc2cc(Cl)ccc12 (stereo not drawn) [CHLOROQUINE]
survival at 30 mg/kg [20]: 100%
Activity [21]: Active
Time [15]: 0 h
T99.9% [17]: 34 h

O=[N+]([O-])c1ccc2c(c1)Cc1ccccc1-2 [2-NITROFLUORENE]
Activity [22]: 162

Nc1c2ccccc2nc2ccccc12 [AMINACRINE]
Activity [23]: 430
